The nature of data set [1]: Selectivity index, ratio of CC50 for Balb/c mouse lymph node cells to IC50 for anti-CD3/[…] co-stimulated mouse Balb/c mouse lymph node cells. The class given is functional. An outline of the steps: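 The selectivity index is CC50 on unstimulated lymph node cells divided by IC50 for proliferation of anti-CD3/anti-CD28 co-stimulated lymph node cells, both relative to control values.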

Data set [2] in a line: Cytotoxicity against Balb/c mouse lymph node cells after 48 hrs by MTT assay. The class given is cell-based. An outline of the steps: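 Naïve lymph node cells; the CC50 is the concentration giving 50% cell survival. Cyclosporin A served as the reference control.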
(In general: Formazan colour is commonly taken as a measure of viable cells.)

Data set [3] can be described thus: Immunosuppressive activity in anti-CD3/[…] co-stimulated Balb/c mouse lymph node cells assessed as inhibition of cell proliferation after 72 hrs by ELISA. The class given is functional. An outline of the steps:
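Lymph node cells co-stimulated with anti-CD3/anti-CD28. The IC50 is the concentration inhibiting proliferation by 50% relative to control values. Cyclosporin A served as the reference control.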
(An ELISA detects its analyte on a solid surface through an enzyme-linked reagent.)

Data set [4] can be described thus: Induction of apoptosis in anti-CD-3/[…] co-stimulated Balb/c mouse lymph node cells assessed as apoptotic cells at 20 ug/ml after 24 hrs by annexin V/PI staining-based flow cytometric analysis. The format is functional. An outline of the steps: (§1)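 Lymph node cells isolated from naïve mice were cultured with anti-CD3/anti-CD28 plus compound at 10, 20 or 40 µg/mL for 24 h. Cells were stained with Annexin V-FITC/PI and apoptotic cells were counted by flow cytometry.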
In general terms: A flow cytometer gives signals particle by particle.

Data set [5] in a line: Induction of apoptosis in anti-CD-3/[…] co-stimulated Balb/c mouse lymph node cells assessed as apoptotic cells at 40 ug/ml after 24 hrs by annexin V/PI staining-based flow cytometric analysis. The format is functional. An outline of the steps: as §1
The species named for data set [6] is Mus musculus. The experiment in a line: Induction of apoptosis in anti-CD-3/[…] co-stimulated Balb/c mouse lymph node cells assessed as caspase 3 cleavage product p17 formation after 24 hrs by Western blot analysis. The class given is functional. In outline:
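Anti-CD3/anti-CD28 co-stimulated lymph node cells were treated with compound across a dose series. Lysates were probed by Western blot with an anti-cleaved caspase-3 antibody that recognises the p17 cleavage fragment.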

For data set [7], the species on record is Mus musculus. Nature of the data set: Induction of apoptosis in anti-CD-3/[…] co-stimulated Balb/c mouse lymph node cells assessed as PARP cleavage at 10 to 40 ug/ml after 24 hrs by Western blot analysis. The class given is functional.
Data set [8] in a line: Induction of apoptosis in anti-CD-3/[…] co-stimulated Balb/c mouse lymph node cells assessed as apoptotic cells at 10 ug/ml after 24 hrs by annexin V/PI staining-based flow cytometric analysis. The class given is functional. An outline of the steps:
as §1

For data set [9], the species on record is Mus musculus. Nature of the data set: Induction of apoptosis in anti-CD-3/[…] co-stimulated Balb/c mouse lymph node cells assessed as apoptotic cells after 24 hrs by annexin V/PI staining-based flow cytometric analysis. The format is functional. In outline: as §1

Activity calls are given as the source filed them. No cut-off for these calls is given here. Where only a bound is given, the exact number is not on record here.

This note sets out measurements from ChEMBL document CHEMBL2016450, “Design, synthesis, and biological evaluation of chalcone oxime derivatives as potential immunosuppressive agents” (Bioorg Med Chem Lett, 2012).

Broadly, the CC50 is the concentration giving 50% cytotoxicity. Read a low CC50 as greater toxicity to the cells. In general, IC50 refers to the concentration at which inhibition is half-maximal.

Turning to `COc1ccc(/C=C/C(=N\O)c2ccc(C)cc2)cc1`, the “Ratio CC50/IC50” value in [1] came to 18.82. The CC50 at 48 h in data set [2] is 117 µM. The IC50 in [3] worked out at 6.24 µM.
On the same counts, the results for `O/N=C(\C=C\c1ccc(F)cc1)c1ccc(Br)cc1` are 1.53, 20.3 µM and 13.3 µM.
On the same counts, the results for `COc1ccc(C(/C=C/c2cccs2)=N/O)cc1` are 1.25, 10.6 µM and 8.49 µM.
The matching figures for `O/N=C(\C=C\c1ccc(Cl)cc1)c1ccc(F)cc1`: 1.36, 14.8 µM and 10.9 µM.
For `COc1ccc(/C=C/C(=N\O)c2ccc(OC)cc2)cc1`, the “Ratio CC50/IC50” value in [1] is on record as 176.69. The Activity in [4] is 34.05%; in [5], 96.46%; in data set [6], “Dose-dependent effect”; in data set [8] it was 25.83%; in data set [9] it was “Dose-dependent effect”. Further, the result in data set [7] was Active. In addition, half-maximal cytotoxicity in data set [2] (CC50 at 48 h) was put at 2170 µM. Also, in data set [3], the IC50 worked out at 12.3 µM.
For `Cc1ccc(C(/C=C/c2ccc(Br)cc2)=N/O)cc1`, in [1], the “Ratio CC50/IC50” value amounted to 2.94. The midpoint of cytotoxicity in data set [2], the CC50 at 48 h, lay at 34.2 µM. Also, in data set [3], the IC50 worked out at 11.6 µM.
The matching figures for `COc1ccc(C(=O)/C=C/c2ccc(Br)cc2)cc1`: 3.73, 93.7 µM and 25.1 µM.
On the same counts, the results for `Cc1ccc(C(/C=C/c2ccc(Cl)cc2)=N/O)cc1` are 1.84, 21.3 µM and 11.6 µM.
`COc1ccc(/C=C/C(=N\O)c2ccc(Br)cc2)cc1`: in data set [1], the “Ratio CC50/IC50” value was over 4.75. The compound further gave a CC50 at 48 h in [2] of 23.7 µM. Besides, the IC50 in data set [3] was under 5 µM.
On the same counts, the results for `COc1ccc(C(/C=C/c2ccc(Cl)cc2Cl)=N/O)cc1` are 2.24, 25 µM and 11.2 µM.
The matching figures for `O/N=C(\C=C\c1ccc(Cl)cc1)c1ccc(Cl)cc1`: 1.54, 14.1 µM and 9.15 µM.
On the same counts, the results for `O/N=C(\C=C\c1ccc(F)cc1)c1ccc(Cl)cc1` are 1.08, 11.5 µM and 10.6 µM.
`Cc1ccc(C(/C=C/c2ccc(Cl)c(Cl)c2)=N/O)cc1`: the “Ratio CC50/IC50” value in data set [1] turned out to be 2.32. The CC50 at 48 h in data set [2] was 14.7 µM. Besides, the IC50 in data set [3] was found to be 6.34 µM.
On the same counts, the results for `COc1ccc(/C=C/C(=N\O)c2ccc(Cl)cc2)cc1` are 4.16, 24.3 µM and 5.85 µM.
As to `COc1ccc(C(/C=C/c2ccc(Cl)cc2)=N/O)cc1`, the “Ratio CC50/IC50” value in data set [1] is listed as 25.31. Moreover, the midpoint of cytotoxicity in data set [2], the CC50 at 48 h, lay at 291 µM. In data set [3], the IC50 was 11.5 µM.
For the compound `Cc1ccc(C(/C=C/c2ccc(F)cc2)=N/O)cc1`, the “Ratio CC50/IC50” value in [1] was 1.17. Half-maximal cytotoxicity in data set [2] (CC50 at 48 h) was put at 13.2 µM. Moreover, the IC50 in data set [3] was found to be 11.2 µM.
Consider `COc1ccc(C(/C=C/c2ccc(Br)cc2)=N/O)cc1`, for which, in data set [1], the “Ratio CC50/IC50” value is listed as 52.93. Moreover, the Activity is 32.25% in [4]; 40.63% in data set [5]; “Dose-dependent effect” in data set [6]; 22.71% in data set [8]; “Dose-dependent effect” in data set [9]. The compound also returned a CC50 at 48 h in data set [2] of 737 µM. For the same compound, in [3], the IC50 turned out to be 13.9 µM.
Consider `O/N=C(\C=C\c1ccc(Cl)cc1)c1ccc(Br)cc1`, for which, in [1], the “Ratio CC50/IC50” value was 1.68. In [2], this compound gave a 50% cytotoxic concentration (CC50) at 48 h of 24.7 µM. In addition, in data set [3], the IC50 was determined as 14.7 µM.
On the same counts, the results for `COc1ccc(C(/C=C/c2ccc(F)cc2)=N/O)cc1` are 1.23, 13.5 µM and 11 µM.
On the same counts, the results for `O/N=C(\C=C\c1cccs1)c1ccc(Br)cc1` are 1.38, 15.3 µM and 11.2 µM.
In the case of `COc1ccc(/C=C/C(=O)c2ccc(OC)cc2)cc1` [4,4'-DIMETHOXYCHALCONE], in data set [1], the “Ratio CC50/IC50” value turned out to be 75.98. Also, it took 1790 µM to reach half-maximal cytotoxicity in [2] (CC50 at 48 h). In addition, the IC50 in data set [3] was 23.6 µM.
Compound `O/N=C(\C=C\c1ccc(Cl)c(Cl)c1)c1ccc(Br)cc1` returned a CC50 at 48 h in [2] of under 5 µM. Also, the concentration for half-maximal inhibition (IC50) in [3] is under 5 µM.
With `COc1ccc(C(/C=C/c2ccccc2)=N/O)cc1`, the “Ratio CC50/IC50” value in [1] turned out to be 2.42. In addition, the midpoint of cytotoxicity in data set [2], the CC50 at 48 h, lay at 28.6 µM. Further, the IC50 in data set [3] was determined as 11.8 µM.
The matching figures for `O/N=C(\C=C\c1cccs1)c1ccc(Cl)cc1`: 1.23, 11.8 µM and 9.59 µM.
